The target in one assay is T1, E.coli RNase HI (Escherichia coli, UniProt P0A7Y4).
T1 sequence (P0A7Y4 1-155): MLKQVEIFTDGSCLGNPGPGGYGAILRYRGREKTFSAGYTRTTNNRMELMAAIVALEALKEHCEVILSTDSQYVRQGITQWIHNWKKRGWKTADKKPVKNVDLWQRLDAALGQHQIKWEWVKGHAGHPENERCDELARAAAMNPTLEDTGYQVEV
Nature of the assay: RNase H activity on fluorescent RNA/DNA hybrid, E.coli RNase H. As to conditions: for IC50: IC50 E.c. Rnase H. Format: biochemical.

Assay [1] addresses HIV-2 RT-associated RNase H (Human immunodeficiency virus type 2 subtype A, UniProt P04584). Nature of the assay: RNase H activity on fluorescent RNA/DNA hybrid, HIV-2 RT. Format: biochemical. As to conditions: for IC50 HIV-2 RT: RNase H activity, triplicate assays. The essentials: (§1)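 RNase H cleavage of a fluorescent RNA/DNA hybrid was measured with recombinant E. coli-expressed RT (wild-type p66/p51 for HIV-1; same expression system for HIV-2). Test compound, from a 20 mM DMSO stock, was tested in 2-fold dilutions from 100 μM to […]. Fluorescence was read every 40 s over 30 min. Rates came from the linear portion of the curves, and dose–response curves were fitted. Assays were run in triplicate.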

A further assay addresses T2, human RNase H (Homo sapiens, UniProt O60930).
T2 sequence (O60930 1-286): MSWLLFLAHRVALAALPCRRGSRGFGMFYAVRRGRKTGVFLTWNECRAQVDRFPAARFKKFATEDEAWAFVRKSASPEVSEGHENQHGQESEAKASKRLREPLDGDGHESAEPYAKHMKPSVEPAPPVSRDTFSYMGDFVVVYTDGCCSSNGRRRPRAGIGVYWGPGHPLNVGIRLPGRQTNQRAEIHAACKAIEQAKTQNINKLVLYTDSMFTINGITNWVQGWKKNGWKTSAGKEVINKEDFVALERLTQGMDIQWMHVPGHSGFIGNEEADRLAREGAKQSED
Nature of the assay: RNase H activity on fluorescent RNA/DNA hybrid, human RNase H. The class given is biochemical.

For assay [2], the target named is HIV-1 RT-associated RNase H (Human immunodeficiency virus type 1 group M subtype B, UniProt P04585). Nature of the assay: RNase H activity on fluorescent RNA/DNA hybrid, HIV-1 RT. The class given is biochemical. The conditions noted are these: for IC50: IC50 HIV-1 RT; for IC50 / IC50 HIV-1 RT: RNase H activity, triplicate assays. In short, it runs like this: as §1

A further assay addresses 12mer RNA/DNA hybrid. Briefly: Surface plasmon resonance binding to immobilized RNA/DNA hybrid. As to conditions: SPR; for binding to RNA/DNA hybrid substrate: concentration range of 50 nM–10 mM. (In general: SPR reads the build-up and loss of mass on a sensor chip optically.)
For another assay, the system named is HIV-1 infection. Briefly: Cellular models of HIV-1 infection. The class given is cell-based.
The target of another assay is HIV-1 RT DNA polymerase (Human immunodeficiency virus type 1 group M subtype B, UniProt P04585). Briefly: DNA-dependent DNA polymerase activity of HIV-1 RT. Format: biochemical. As to conditions: single concentration of 50 μM.
In a further assay the target is HIV-2 RT DNA polymerase (Human immunodeficiency virus type 2 subtype A, UniProt P04584). Nature of the assay: DNA polymerase activity of HIV-2 RT. Format: biochemical. The conditions noted are these: 50 μM.
For assay [3], the target named is HIV-1 RT RNase H activity (Human immunodeficiency virus type 1 group M subtype B, UniProt P04585). Briefly: HIV-1 RT-catalyzed polypurine tract. The class given is biochemical. As to conditions: single concentration of 50 μM. The essentials: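 Recombinant wild-type p66/p51 HIV-1 RT was expressed in E. coli. The substrate was a 5′[32P]-labeled HIV-1 PPT RNA primer, extended at its 3′ end by five deoxynucleotides, hybridized to its DNA complement. Test compound was diluted from a 20 mM DMSO stock into reaction buffer and tested at 50 μM. Controls were no inhibitor and DMSO alone. PPT hydrolysis products were assessed qualitatively.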

SMILES strings stand for the structures. Values joined by “and” are separate entries in the source; they are usually repeats but may differ in a detail not shown here. Identical values can stand only once. “Also recorded” adds a separate entry of the source.

The values below come from paper PMC552956 (Nucleic Acids Research, 2005).

Sequence of HIV-2 RT-associated RNase H (P04584 613-1171 limits assumed): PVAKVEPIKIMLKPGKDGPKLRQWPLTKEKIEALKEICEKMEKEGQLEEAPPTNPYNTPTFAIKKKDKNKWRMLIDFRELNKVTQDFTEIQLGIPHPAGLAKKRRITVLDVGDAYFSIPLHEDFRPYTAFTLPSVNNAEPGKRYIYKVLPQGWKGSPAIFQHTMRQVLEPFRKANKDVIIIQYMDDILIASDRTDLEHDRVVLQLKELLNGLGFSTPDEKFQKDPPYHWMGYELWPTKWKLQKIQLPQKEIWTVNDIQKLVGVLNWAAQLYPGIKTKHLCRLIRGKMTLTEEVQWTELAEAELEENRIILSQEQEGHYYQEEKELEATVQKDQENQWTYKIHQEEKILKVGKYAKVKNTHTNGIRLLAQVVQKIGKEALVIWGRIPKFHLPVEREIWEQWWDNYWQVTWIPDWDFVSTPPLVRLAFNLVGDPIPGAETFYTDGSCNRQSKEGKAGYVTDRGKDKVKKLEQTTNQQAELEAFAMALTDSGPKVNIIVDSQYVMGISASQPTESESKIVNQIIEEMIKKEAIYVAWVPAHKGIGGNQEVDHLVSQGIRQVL
Sequence of HIV-2 RT-associated RNase H (P04584 613-1051 partner limits assumed): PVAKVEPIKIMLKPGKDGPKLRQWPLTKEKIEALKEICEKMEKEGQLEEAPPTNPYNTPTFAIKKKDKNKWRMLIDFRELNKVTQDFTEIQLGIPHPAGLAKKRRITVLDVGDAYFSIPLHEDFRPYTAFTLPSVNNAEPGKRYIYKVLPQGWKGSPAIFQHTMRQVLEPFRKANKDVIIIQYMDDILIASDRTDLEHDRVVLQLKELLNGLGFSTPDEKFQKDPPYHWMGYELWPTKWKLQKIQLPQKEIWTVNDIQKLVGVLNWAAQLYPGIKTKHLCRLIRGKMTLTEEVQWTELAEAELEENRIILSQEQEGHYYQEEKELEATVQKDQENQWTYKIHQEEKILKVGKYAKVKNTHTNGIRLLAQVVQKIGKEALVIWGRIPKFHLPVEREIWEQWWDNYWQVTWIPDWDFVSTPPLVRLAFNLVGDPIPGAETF
Sequence of HIV-2 RT DNA polymerase (P04584 613-1171 limits assumed): as the sequence (P04584 613-1171 limits assumed) above
Sequence of HIV-2 RT DNA polymerase (P04584 613-1051 partner limits assumed): as the sequence (P04584 613-1051 partner limits assumed) above

Broadly, the IC50 is the point on the concentration scale where inhibition reaches its midpoint. A lower IC50 goes with greater potency. In the case of `CC(C)=CCc1ccc(=O)c(O)cc1C(C)C` [Nootkatin, 2-hydroxy-5-(3-methyl-2-butenyl)-4-(1-methylethyl)-2,4,6-cycloheptatrien-1-one], the IC50 against E.coli RNase HI (triplicate assays) is over 100 µM; in assay [1] it was over 100 µM; against human RNase H, 25 µM; in assay [2], over 100 µM.
For `O=c1cccccc1O` [Tropolone, 2-hydroxy-2,4,6-cycloheptatrien-1-one], the IC50 at E.coli RNase HI (triplicate assays) is over 100 µM; in assay [1], over 100 µM; against human RNase H it was 3 µM; in assay [2] it was over 100 µM.
Take `CC[n+]1c(-c2ccccc2)c2cc(N)ccc2c2ccc(N)cc21` [ethidium bromide, reference compound]: the Kd at 12mer RNA/DNA hybrid (read-out: Kd for intercalation into RNA/DNA hybrid, 25°C) was about 1.5 µM.
Regarding `CC(C)c1ccccc(=O)c1O` [α-Thujaplicin, 2-hydroxy-3-(1-methylethyl)-2,4,6-cycloheptatrien-1-one], the IC50 is over 100 µM at E.coli RNase HI (triplicate assays), 33 µM in assay [1], 12 µM against human RNase H and 50 µM in assay [2]. In addition, the “binding to RNA/DNA hybrid substrate” value with 12mer RNA/DNA hybrid is reported as “do not bind”.
Take `CC(C)c1cccc(=O)c(O)c1` [β-Thujaplicin, 2-hydroxy-4-(1-methylethyl)-2,4,6-cycloheptatrien-1-one]: the IC50 (on E.coli RNase HI (triplicate assays); in assay [1]; on human RNase H; in [2]) was over 100 µM throughout. For the same compound, the “IC50 E.c. Rnase H” value against E.coli RNase HI (triplicate assays) was “completely inactive”. In addition, the “IC50 HIV-2 RT” value in assay [1] was “completely inactive”. Besides, the “IC50 Hu Rnase H” value on human RNase H (triplicate assays) was “completely inactive”. In the assay on 12mer RNA/DNA hybrid, the “binding to RNA/DNA hybrid substrate” value was “do not bind”. In [2], the “IC50 HIV-1 RT” value is “completely inactive”.
By Ki is commonly meant the dissociation constant of the complex between target and ligand, obtained from inhibition or displacement. Consider `CC(C)c1ccc(O)c(=O)c(O)c1` [β-Thujaplicinol, 2,7-dihydroxy-4-1(methylethyl)-2,4,6-cycloheptatrien-1-one], for which the “activity in cellular models of HIV-1 infection” value in the assay with HIV-1 infection is “inactive”. Further, the “E.coli RNase H less sensitive than HIV-1 RNase H” value on E.coli RNase HI is listed as about 250 fold. Further, the IC50 on E.coli RNase HI (triplicate assays) is ~50 µM and 50 µM; in [1], 0.77 µM; in assay [2], 0.2 µM and 0.21 µM. In addition, the “binding to RNA/DNA hybrid substrate” value in the assay on 12mer RNA/DNA hybrid is “do not bind”. Also, at HIV-1 RT DNA polymerase, the “inhibition of DNA-dependent DNA polymerase activity of HIV-1 RT” value is recorded as “failed to inhibit; also recorded: without affecting; also recorded: do not inhibit; also recorded: unaffected”. Further, in assay [2], the Ki was 0.2 ± 0.07 µM. Moreover, the “mode of inhibition of HIV-1 RT/RNase H” value in [2] (non-linear fitting) was “mixed-type inhibition”. The “inhibition of DNA polymerase activity of HIV-2 RT” value at HIV-2 RT DNA polymerase is “without affecting; also recorded: unaffected”. In [3], the “inhibition of PPT processing” value is “almost complete inhibition”.
As to `CC(C)c1ccc(O)c(=O)cc1` [γ-Thujaplicin, 2-hydroxy-5-1(methylethyl)-2,4,6-cycloheptatrien-1-one], the IC50 was over 100 µM against E.coli RNase HI (triplicate assays), over 100 µM in [1], 2 µM against human RNase H and over 100 µM in assay [2]. Moreover, the “IC50 HIV-2 RT” value in [1] was “failed to inhibit”. Moreover, the “IC50 HIV-1 RT” value in [2] is on record as “failed to inhibit”.
